The source made the active and inactive calls. The calls are words filed in the database; no cut-off is given here.

Data set [1] concerns SH-SY5Y. Put plainly: Cytotoxicity against human SH-SY5Y cells assessed as decrease in cell viability at 10 uM after 48 hrs by MTT assay relative to control. Type of data set: cell-based. The procedure, abridged: (§1)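 Human SH-SY5Y neuroblastoma cells were exposed to compound for 48 h, and viability was read by MTT assay. Mean ± SEM of three independent experiments.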
(In general: Tetrazolium dyes change colour on reduction, which living cells bring about.)

The test system of data set [2] is SH-SY5Y. As to the kind of experiment: Cytotoxicity against human SH-SY5Y cells assessed as cell viability at 1 uM after 48 hrs by MTT assay relative to control. It is filed as cell-based. The procedure, abridged:
as §1

In data set [3] the test system is SH-SY5Y. Put plainly: Cytotoxicity against human SH-SY5Y cells assessed as decrease in cell viability at 25 uM after 48 hrs by MTT assay relative to control. It is filed as cell-based. In outline: as §1
The subject of data set [4] is SH-SY5Y. As to the kind of experiment: Cytotoxicity against human SH-SY5Y cells assessed as decrease in cell viability at 50 uM after 48 hrs by MTT assay relative to control. It is filed as cell-based. In outline:
as §1

In data set [5] the target is Acetylcholinesterase (Electrophorus electricus) (UniProt O42275). Put plainly: Induction of electric eel AChE-mediated drug hydrolysis assessed as release of HLA20-iron complex at 0.2 mM by UV visible spectroscopy in presence of FeSO4. The procedure, abridged:
(§2)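 UV/vis absorption spectra were recorded in 5% NH4Ac, pH 7. Prochelator (0.2 mM) was activated before adding CuSO4 or FeSO4 (0.2 mM).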

Data set [6] addresses T1, Acetylcholinesterase (Rattus norvegicus) (UniProt P37136).
T1 sequence (whole entry): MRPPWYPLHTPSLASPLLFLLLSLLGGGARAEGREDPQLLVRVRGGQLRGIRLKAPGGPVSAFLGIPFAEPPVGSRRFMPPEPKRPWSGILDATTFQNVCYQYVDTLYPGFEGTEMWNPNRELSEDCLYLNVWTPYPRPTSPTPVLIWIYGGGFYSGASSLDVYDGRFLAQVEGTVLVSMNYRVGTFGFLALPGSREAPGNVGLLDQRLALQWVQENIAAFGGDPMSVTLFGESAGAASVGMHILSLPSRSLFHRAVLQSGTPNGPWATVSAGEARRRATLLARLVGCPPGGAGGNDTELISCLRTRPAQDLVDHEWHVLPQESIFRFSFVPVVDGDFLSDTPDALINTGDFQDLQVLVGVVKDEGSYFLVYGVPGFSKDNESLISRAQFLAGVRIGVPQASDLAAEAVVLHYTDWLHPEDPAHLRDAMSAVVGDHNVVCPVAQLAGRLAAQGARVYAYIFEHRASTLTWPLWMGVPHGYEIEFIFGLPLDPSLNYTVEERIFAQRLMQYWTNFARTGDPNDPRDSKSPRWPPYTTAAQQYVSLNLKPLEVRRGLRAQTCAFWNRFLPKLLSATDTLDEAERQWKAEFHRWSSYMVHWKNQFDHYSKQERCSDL
Put plainly: Inhibition of AChE in Wistar rat brain homogenates at 1 uM by Ellman's method. Type of data set: tissue-based. The note with it: TDE = time-dependent effect. In outline: (§3)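 Modified Ellman method on rat brain homogenate enzymes, with acetylthiocholine as AChE substrate and butyrylthiocholine as BuChE substrate. For concentration–response, enzymes were preincubated with inhibitor for 3 h, and IC50 was obtained by nonlinear curve fitting. Mean ± SEM of three to five independent experiments, each in triplicate. The 1 µM AChE inhibition was followed as a time course.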
(In general: Ellman's reagent forms a yellow product with free thiols.)

A further data set concerns the target T2, Acetylcholinesterase (Rattus norvegicus, UniProt P37136).
T2 sequence (P37136 whole entry): T1 sequence (whole entry)
Put plainly: Inhibition of AChE in Wistar rat brain homogenates by Ellman's method. Type of data set: tissue-based. In outline:
as §3

The target in another data set is Butyrylcholinesterase (Rattus norvegicus, UniProt Q9JKC1). Put plainly: Inhibition of BuChE in Wistar rat brain homogenates by Ellman's method. Type of data set: tissue-based. The procedure, abridged:
as §3

Data set [7] addresses Butyrylcholinesterase (Rattus norvegicus) (UniProt Q9JKC1). As to the kind of experiment: Inhibition of BuChE in Wistar rat brain homogenates at 1 uM by Ellman's method. Type of data set: tissue-based. The note with it: TDE = time-dependent effect.
The species entered for another data set is Rattus norvegicus. Put plainly: Selectivity ratio of IC50 for BuChE to IC50 for AChE in Wistar rat brain homogenates. It is filed as tissue-based. In outline:
as §3

Data set [8] has as its target Acetylcholinesterase (Electrophorus electricus) (UniProt O42275). Put plainly: […] of electric eel AChE-mediated drug hydrolysis assessed as release of HLA20-copper complex at 0.2 mM by UV visible spectroscopy in presence of CuSO4. The procedure, abridged:
as §2

Sequence of Butyrylcholinesterase (Rattus norvegicus) (Q9JKC1 as listed by the source): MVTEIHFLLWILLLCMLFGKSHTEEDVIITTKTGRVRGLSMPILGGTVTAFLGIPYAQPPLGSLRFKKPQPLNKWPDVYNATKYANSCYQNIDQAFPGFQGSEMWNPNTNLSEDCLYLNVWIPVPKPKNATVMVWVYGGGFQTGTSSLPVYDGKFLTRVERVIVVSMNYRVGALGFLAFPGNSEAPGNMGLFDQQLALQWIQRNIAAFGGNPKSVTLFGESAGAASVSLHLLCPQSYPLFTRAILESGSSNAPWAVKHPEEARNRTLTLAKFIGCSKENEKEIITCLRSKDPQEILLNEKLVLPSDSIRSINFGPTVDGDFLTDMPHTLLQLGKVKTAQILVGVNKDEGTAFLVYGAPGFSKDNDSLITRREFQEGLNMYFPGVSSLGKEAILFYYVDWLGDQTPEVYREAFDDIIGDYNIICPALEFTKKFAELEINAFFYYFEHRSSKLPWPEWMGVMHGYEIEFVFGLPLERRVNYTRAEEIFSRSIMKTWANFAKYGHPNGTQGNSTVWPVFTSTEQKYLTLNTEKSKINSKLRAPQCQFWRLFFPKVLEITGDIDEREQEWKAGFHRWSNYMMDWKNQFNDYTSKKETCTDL
Sequence of Acetylcholinesterase (Electrophorus electricus) (O42275 24-633 limits assumed): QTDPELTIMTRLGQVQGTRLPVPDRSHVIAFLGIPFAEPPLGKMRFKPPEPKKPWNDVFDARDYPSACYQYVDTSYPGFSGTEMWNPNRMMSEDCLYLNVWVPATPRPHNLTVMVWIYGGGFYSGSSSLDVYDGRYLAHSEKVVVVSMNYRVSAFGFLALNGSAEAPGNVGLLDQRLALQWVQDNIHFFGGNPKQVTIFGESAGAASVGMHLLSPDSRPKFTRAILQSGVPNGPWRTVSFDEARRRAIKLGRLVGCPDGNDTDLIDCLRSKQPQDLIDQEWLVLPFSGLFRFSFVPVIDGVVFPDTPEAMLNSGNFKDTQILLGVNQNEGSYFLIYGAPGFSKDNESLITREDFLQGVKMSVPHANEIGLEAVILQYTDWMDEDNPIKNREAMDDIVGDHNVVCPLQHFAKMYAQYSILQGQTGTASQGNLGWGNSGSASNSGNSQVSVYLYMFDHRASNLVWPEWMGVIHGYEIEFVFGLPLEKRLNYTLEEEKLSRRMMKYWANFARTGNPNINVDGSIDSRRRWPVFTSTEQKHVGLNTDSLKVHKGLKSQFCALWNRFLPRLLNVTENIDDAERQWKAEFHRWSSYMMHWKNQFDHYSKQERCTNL
Sequence of Butyrylcholinesterase (Q9JKC1 whole entry): as the sequence (Q9JKC1 as listed by the source) above

For `C#CCN1CCN(Cc2ccc(O)c3ncccc23)CC1`, the Activity is 60% with SH-SY5Y [1], “Non-toxic” in the data set with SH-SY5Y [2], 87% in the data set on SH-SY5Y [3] and 98% with SH-SY5Y [4].
By IC50 is commonly meant the concentration that inhibits the measured activity by half. Read a low IC50 as higher potency. `C#CCN1CCN(Cc2ccc(OC(=O)N(C)C)c3ncccc23)CC1`: the Activity entry in the data set on SH-SY5Y [1] is “Non-toxic”; in [6] it was “tde”; in the data set with SH-SY5Y [2] it was “Non-toxic”; with SH-SY5Y [3], “Toxic”; in the data set on SH-SY5Y [4] it was “Toxic”; in [7] it was “tde”. Moreover, the outcome in data set [5] and in [8] was Active. For the same molecule, the values for the IC50 at Acetylcholinesterase and against Butyrylcholinesterase were 0.5 µM and 42.6 µM, respectively. For the same molecule, the Ratio IC50 in the data set filed under Rattus norvegicus is 85.
Regarding `CCN(C)C(=O)Oc1cccc([C@H](C)N(C)C)c1`, the Activity result in data set [6] and in data set [7] was “tde” in each case.
